Test results reported in ChEMBL document CHEMBL1155524, “Bis-azaaromatic quaternary ammonium salts as ligands for the blood-brain barrier choline transporter” (Bioorg Med Chem Lett, 2010).

assay: Binding affinity to blood-brain barrier choline transporter in rat brain assessed as inhibition of [3H]choline uptake; format: tissue-based
Procedure, shortened: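 In situ rat brain perfusion (Takasato method, Allen and Smith modification). Analog co-perfused at a single concentration, with brain uptake of [3H]-choline measured. Ki is the analog concentration inhibiting 50% of [3H]-choline uptake into brain, derived from the single-concentration inhibition. n = 4–6 animals. Ki values compared by ANOVA with Bonferroni multiple comparisons test.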

Row | SMILES | Ki [µM]
1 | Cc1ccc[n+](CCCCCC[n+]2cccc(C)c2)c1 | 26
2 | Cc1ccc[n+](CCCC#Cc2ccccc2C#CCCC[n+]2cccc(C)c2)c1 | 319
3 | c1ccc2c[n+](CCCCCCCCCCCC[n+]3ccc4ccccc4c3)ccc2c1 | 22
4 | C[N+](C)(C)CCO [CHOLINE] | 41
5 | C(#Cc1ccc(C#CCC[n+]2ccc3c(c2)CCCC3)cc1)CC[n+]1ccc2c(c1)CCCC2 | 5.4
6 | Cc1ccc[n+](CCC#Cc2ccc(C#CCC[n+]3cccc(C)c3)cc2)c1 | 15
7 | c1ccc2c[n+](CCCCCC[n+]3ccc4ccccc4c3)ccc2c1 | 29
8 | Cc1cc[n+](CCC#Cc2ccc(C#CCC[n+]3ccc(C)cc3)cc2)cc1 | 8.5
9 | Cc1ccc[n+](CCCC#Cc2cccc(C#CCCC[n+]3cccc(C)c3)c2)c1 | 140
10 | Cc1ccc[n+](CCCCCCCC[n+]2cccc(C)c2)c1 | 24
11 | Cc1ccc[n+](CCCCCCCCCC[n+]2cccc(C)c2)c1 | 22
12 | Cc1cc[n+](CCC#Cc2ccc(C#CCC[n+]3ccc(C)c(C)c3)cc2)cc1C | 8.4
13 | CCCCCCCC[n+]1cccc([C@@H]2CCCN2C)c1 | 49
14 | Cc1ccc[n+](CCCCCCCCC[n+]2cccc(C)c2)c1 | 30
15 | Cc1ccc[n+](CCCCCCCCCCCC[n+]2cccc(C)c2)c1 | 36
16 | Cc1ccc[n+](CCCCCCCCCCC[n+]2cccc(C)c2)c1 | 36
17 | Cc1cc(C)c[n+](CCC#Cc2ccc(C#CCC[n+]3cc(C)cc(C)c3)cc2)c1 | 7.4
18 | c1ccc2c[n+](CCCCCCCCCC[n+]3ccc4ccccc4c3)ccc2c1 | 10
